Reference: ChEMBL document CHEMBL4043068, “(±)-Uncarilins A and B, Dimeric Isoechinulin-Type Alkaloids from Uncaria rhynchophylla” (J Nat Prod, 2017)
The source made the active and inactive calls. No cut-off for these calls is given here.

What was measured:
Type in all cases: functional, cell-based
[1] = biological target: Melatonin receptor type 1A (Homo sapiens) (UniProt P48039); test: Agonist activity at human MT1 receptor expressed in HEK293 cells incubated for 1 hr by Fluo-8 dye based calcium assay
Melatonin receptor type 1A (Homo sapiens), sequence (P48039 whole entry): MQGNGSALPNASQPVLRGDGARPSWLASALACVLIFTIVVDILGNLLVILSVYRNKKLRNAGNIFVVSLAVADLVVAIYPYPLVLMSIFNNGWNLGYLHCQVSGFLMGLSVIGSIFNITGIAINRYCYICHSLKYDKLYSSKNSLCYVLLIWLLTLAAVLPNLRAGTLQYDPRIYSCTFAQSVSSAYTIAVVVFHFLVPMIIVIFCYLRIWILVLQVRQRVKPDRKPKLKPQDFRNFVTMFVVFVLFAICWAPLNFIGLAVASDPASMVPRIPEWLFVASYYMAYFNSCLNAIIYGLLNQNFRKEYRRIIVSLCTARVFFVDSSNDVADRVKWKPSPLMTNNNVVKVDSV
Outline: (§1)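 HEK293 cells stably expressing the human receptor, kept in DMEM with 10% FBS, seeded at 4 × 10^4 cells/well on Matrigel-coated plates and incubated overnight (5% CO2, 37 °C). Fluo-8 wash-free calcium dye loaded for 1 h at 37 °C. Samples in Hank's balanced salt solution, tested at 0.25 mM. Calcium fluorescence read on a FlexStation3 plate reader.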

[2] = biological target: T1, Melatonin receptor type 1B (Homo sapiens) (UniProt P49286); test: Agonist activity at human MT2 receptor expressed in HEK293 cells incubated for 1 hr by Fluo-8 dye based calcium assay; outline: as §1
T1 sequence (whole entry): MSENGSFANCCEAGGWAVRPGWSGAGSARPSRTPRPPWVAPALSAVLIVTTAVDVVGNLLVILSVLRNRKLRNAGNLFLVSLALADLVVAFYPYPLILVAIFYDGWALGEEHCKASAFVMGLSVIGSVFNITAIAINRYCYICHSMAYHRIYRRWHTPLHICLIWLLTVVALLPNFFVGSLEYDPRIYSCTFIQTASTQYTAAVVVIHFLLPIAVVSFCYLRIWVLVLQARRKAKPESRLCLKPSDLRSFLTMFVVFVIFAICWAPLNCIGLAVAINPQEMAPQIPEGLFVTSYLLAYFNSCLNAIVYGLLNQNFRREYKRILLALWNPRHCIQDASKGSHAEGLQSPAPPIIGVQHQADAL

[3] = biological target: T2, 5-hydroxytryptamine receptor 1A (Homo sapiens) (UniProt P08908); test: Agonist activity at human 5HT1A receptor expressed in HEK293 cells incubated for 1 hr by Fluo-8 dye based calcium assay; outline: as §1
T2 sequence (whole entry): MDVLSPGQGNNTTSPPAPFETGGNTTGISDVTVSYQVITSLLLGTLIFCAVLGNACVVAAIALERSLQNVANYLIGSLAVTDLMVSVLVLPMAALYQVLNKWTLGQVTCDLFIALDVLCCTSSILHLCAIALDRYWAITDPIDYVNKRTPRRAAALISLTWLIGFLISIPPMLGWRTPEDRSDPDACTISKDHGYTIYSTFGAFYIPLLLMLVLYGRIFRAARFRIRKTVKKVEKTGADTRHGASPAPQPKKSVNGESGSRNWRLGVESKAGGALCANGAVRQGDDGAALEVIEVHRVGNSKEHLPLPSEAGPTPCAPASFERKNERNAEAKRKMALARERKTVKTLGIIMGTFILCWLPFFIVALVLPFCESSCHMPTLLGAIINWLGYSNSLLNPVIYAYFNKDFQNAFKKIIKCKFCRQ

[4] = biological target: T3, 5-hydroxytryptamine receptor 2C (Homo sapiens) (UniProt P28335); test: Agonist activity at human 5HT2C receptor expressed in HEK293 cells incubated for 1 hr by Fluo-8 dye based calcium assay; outline: as §1
T3 sequence (whole entry): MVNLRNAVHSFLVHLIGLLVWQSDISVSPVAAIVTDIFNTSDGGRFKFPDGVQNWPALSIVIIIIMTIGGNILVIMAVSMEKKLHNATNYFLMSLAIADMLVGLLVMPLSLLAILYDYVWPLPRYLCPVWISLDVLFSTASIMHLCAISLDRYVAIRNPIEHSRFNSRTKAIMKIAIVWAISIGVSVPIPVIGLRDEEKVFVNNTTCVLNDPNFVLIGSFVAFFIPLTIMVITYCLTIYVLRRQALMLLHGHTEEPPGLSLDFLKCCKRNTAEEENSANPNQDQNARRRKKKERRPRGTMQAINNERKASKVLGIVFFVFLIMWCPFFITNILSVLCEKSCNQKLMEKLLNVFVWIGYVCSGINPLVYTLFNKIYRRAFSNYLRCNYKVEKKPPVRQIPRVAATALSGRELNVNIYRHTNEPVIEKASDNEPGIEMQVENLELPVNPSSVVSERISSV

Row | Activity [1] | Activity [2] | Activity [3] | Activity [4] | Structure (SMILES)
1 | Active | Active | inactive | inactive | C=CC(C)(C)c1[nH]c2ccccc2c1[C@@H]1[C@@H](c2c(C(C)(C)C=C)[nH]c3ccccc23)[C@@]2(NC(=O)[C@H](C)NC2=O)[C@]12NC(=O)[C@H](C)NC2=O
2 | 11.3% | 52.4% | inactive | inactive | C=CC(C)(C)c1[nH]c2ccccc2c1[C@H]1[C@H](c2c(C(C)(C)C=C)[nH]c3ccccc23)[C@]2(NC(=O)[C@@H](C)NC2=O)[C@@]12NC(=O)[C@@H](C)NC2=O
3 | Active | Active | inactive | inactive | C=CC(C)(C)c1[nH]c2ccccc2c1[C@H]1[C@H](c2c(C(C)(C)C=C)[nH]c3ccccc23)[C@]2(NC(=O)[C@H](C)NC2=O)[C@@]12NC(=O)[C@H](C)NC2=O
4 | Active | Active | inactive | inactive | C=CC(C)(C)c1[nH]c2ccccc2c1[C@@H]1[C@@H](c2c(C(C)(C)C=C)[nH]c3ccccc23)[C@@]2(NC(=O)[C@@H](C)NC2=O)[C@]12NC(=O)[C@@H](C)NC2=O
